Tests used:
[1] = tested on: iNOS, COX2, IL-6 and TNF-α protein expression; test: Western blot of inflammatory protein expression in LPS-treated RAW264.7 cells; format: cell-based; settings: RAW264.7, 2, 1, 0.5 µM 1 h, then LPS 500 ng/mL 24 h
In short: (§1)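 RAW264.7 cells (2 × 10^6/well) were cultured overnight, pretreated 1 h with test compound at 2, 1 or 0.5 µM, then stimulated with LPS 0.5 µg/mL. Lysis was in RIPA, followed by SDS-PAGE and PVDF transfer. Primary antibodies (1:1000) were applied overnight at 4 °C, then HRP secondary for 1 h, with ECL detection and β-actin reference. Three repeats; densitometry given as mean ± SD.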

[2] = tested on: phosphorylation of IκB and p65 (NF-κB signalling pathway); test: Western blot of NF-κB signalling pathway in LPS-treated RAW264.7 cells; format: cell-based; settings: RAW264.7, 2, 1, 0.5 µM 1 h, then LPS 500 ng/mL 30 min
In short: as §1

[3] = tested on: p-p38, p-ERK and p-JNK (MAPK signalling pathway); test: Western blot of MAPKs signalling pathway in LPS-treated RAW264.7 cells; format: cell-based; settings: RAW264.7, 2, 1, 0.5 µM 1 h, then LPS 500 ng/mL 30 min
[4] = tested on: DSS-induced acute colitis in mice; test: DSS-induced acute colitis model in mice; format: in vivo, C57BL/6 mice; settings: for MPO in colon tissue: day 7, E2 20 mg/kg, sulfasalazine 200 mg/kg, oral
In short: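 Male C57BL/6 mice (16–18 g; n=10 per group) received 5% (wt/vol) DSS in drinking water on days 1–7. Test compound (10 or 20 mg/kg) or sulfasalazine 200 mg/kg was given by gavage in 0.5% CMC-Na on days 1–7; control groups received vehicle. Weight, stool and DAI were scored daily. On day 8: serum ELISA (TNF-α, IL-1β, IL-6), colon length, histology, and colon MPO. Values are mean ± SEM.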

Row | SMILES | Expression of iNOS, COX2, IL-6 and TNF-α protein [1] | Phosphorylation of IκB and p65 proteins [2] | Expression of p-p38, p-ERK and p-JNK [3] | DSS treatment-induced shortening of colon length ([4]; 5% DSS days 1-7, oral E2 10 and 20 mg/kg) | Histopathological symptoms of colon ([4]; 5% DSS days 1-7, oral E2, vs model group) | Levels of COX-2, p-NF-κB and p-Stat3 expression in colon (Western blot) ([4]; DSS-treated mice, oral E2) | Levels of TNF-α, IL-1β and IL-6 in serum (ELISA) ([4]; DSS-treated mice, oral E2) | mRNA expression levels of TNF-α, IL-1β, IL-6, iNOS, COX-2 and TLR4 in colon tissue ([4]; DSS-treated mice, oral E2, RT-qPCR) | MPO in colon tissue [4]
1 | C#CCOc1ccc(/C=C/c2cc(OC)cc(OC)c2-c2cnnn2C(=O)NCCC)cc1 [E2] | significantly inhibited | inhibited | inhibits the expression of p-p38, p-ERK, and p-JNK in a dose-dependent manner | significantly attenuated | significantly improved these symptoms | decreased | significantly decreased | alleviated | significantly reduced
2 | O=C(O)c1cc(/N=N/c2ccc(S(=O)(=O)Nc3ccccn3)cc2)ccc1O [sulfasalazine, Sulfasalazine, reference compound] |  |  |  |  |  |  |  |  | significantly reduced

Reference: paper PMC10906133 (Journal of Enzyme Inhibition and Medicinal Chemistry, 2024)
